Among the data in PubChem BioAssay AID463079 (The Scripps Research Institute Molecular Screening Center, 2010) are inhibition values, retold here.

As usually defined, the inhibition is the relative decrease from the control value, in per cent.

Among all 330,000 compounds or so, about 2,000 (0.61%) were called active.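 Rule for the calls: active = inhibition above that plate's mean sample inhibition plus 3 SD (cut at about 26% in these data); inactive = the rest.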 The sample as a whole holds a higher share of actives than the screen did.

The experiment can be described thus: nonselective Gq signaling inhibition in CHO cells – cell-based, fluorescence, Fluo-8 calcium dye, counter-screen for OX1R antagonist project, primary screen (AID 463079).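 Note: 0% = ATP-challenged DMSO wells and 100% = DMSO wells without ATP.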 The note with it: parental CHO-K1, ATP-induced calcium, Fluo-8 fluorescence; at 5.6 µM; hits give high values. The method in brief:
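Measured by: calcium-sensitive Fluo-8 fluorescence / Test system: CHO parental line / Controls: ATP-challenged DMSO wells low, unchallenged DMSO wells high / Measure: % inhibition / Compound: single nominal dose of 5.6 µM per compound / Replicates: single well per compound, no replicates / Reagent: ATP as calcium-mobilizing challenge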
A general note: Counterscreens check selectivity or assay interference.
Consider `COc1ccc(CC(NC(C)=O)C(=O)NC2CCN(C(=O)Nc3ccc(C#N)cc3)CC2)cc1OC` (centres undefined), for which the inhibition was -6.58% (inactive).
Regarding `Cc1nc2ccc(NC(=S)N3CCC(C)CC3)cc2nc1C`, the inhibition is -10.7% (inactive).
Turning to `CC(C)(C)c1ccc(CCC2OCC(CN3CCOCC3)O2)cc1` (centres undefined), the inhibition is -9.27% (inactive).
As for `COc1ccc(NC(=O)CC2SC(N3CCCCC3)=NC2=O)cc1OC` (centres undefined), the inhibition was -5.72% (inactive).
With `O=C(Nc1ccc(NC(=O)c2ccco2)c(Cl)c1)c1cccc([N+](=O)[O-])c1`, the inhibition is -6.79% (inactive).
As for `CN(C(=O)CC1C(=O)NCCN1Cc1ccc(F)cc1Cl)C1CCCCC1` (centres undefined), the inhibition was -17.1% (inactive).
With `O=[N+]([O-])c1c(NCCO)cc(Sc2nc3ccccc3s2)c2nonc12`, the inhibition is 77.3% (active).
As for `COCCN(C(=O)CCC(=O)Nc1nccs1)C(C(=O)NCCC(C)C)c1ccc(F)cc1` (centres undefined), the inhibition is -13% (inactive).
In the case of `CCOC(=O)N1CCN(C(=O)C2CCN(c3ncnc4c3sc3cccc(F)c34)CC2)CC1`, the inhibition is 37.1% (active).
The same measure for `CC(=O)Nc1ccc(N2C(=O)C3C4CC(=O)C(c5ccccc54)C3C2=O)cc1` (centres undefined): 9.03% (inactive); for `O=C(/C=C(O)/C=C/c1ccc(O)cc1)/C=C/c1ccc(O)cc1`: 44.2% (active); for `COC(=O)c1ccccc1Sc1c(/C=N/OCc2ccc(Cl)cc2)c(C(F)(F)F)nn1C`: -7.11% (inactive).
For the molecule `CC(C)Cc1nnc(NC(=O)CCNC(=O)c2ccccc2Cl)s1`, the inhibition is -7.69% (inactive).
Take `CC[n+]1cc(C)ccc1/C=C/c1ccc(N(C)C)cc1`: the inhibition was 51.9% (active).
Consider `Cc1ccc(NC(=O)CN(C)CC(=O)Nc2cccc(F)c2)cc1[N+](=O)[O-]`, for which the inhibition is 68.4% (active).
Consider `COCC(=O)Nc1cc(C(=O)OC)cc(C(=O)OC)c1`, for which the inhibition was -1.27% (inactive).
With `Cc1ccc(-c2nc(COC(=O)c3c(C)noc3C)cs2)cc1` the figure was 44.1% (active); with `CSc1ccc(S(=O)(=O)NCC(=O)OCC(=O)NC2(C#N)CCCCC2)cc1[N+](=O)[O-]`, -8.63% (inactive); with `COc1ccc(-c2cnc(SCCNC(=O)c3ccc4c(c3)OCO4)[nH]2)cc1`, -9.72% (inactive).
In the case of `Cc1ccc2cc(CCNC(=O)c3ccc4c(c3)OCO4)c(=O)[nH]c2c1`, the inhibition was -18% (inactive).
As for `C[C@@H](NC(=O)OC(C)(C)C)c1nnc(S(=O)(=O)Cc2ccccc2)o1`, the inhibition was 51.1% (active).
As for `CSCCC(C(=O)NC1=NCCS1)N1C(=O)c2ccccc2C1=O` (centres undefined), the inhibition was 1.01% (inactive).
For `CC(C)(C)n1cnnc1Sc1ccc([N+](=O)[O-])cn1`, the inhibition was -10.8% (inactive).
Regarding `CCCCNC(=O)C(C)N(CCN(C)C)C(=O)CCCCCN1C(=O)NC(c2ccc(Cl)cc2)C(C(=O)OCc2ccccc2)=C1C` (centres undefined), the inhibition was -17% (inactive).
For `Cn1nccc1C(=O)NC1CCCc2c1cnn2-c1ccc(F)cc1F` (centres undefined), the inhibition was 45.4% (active).
For the molecule `O=C(Nc1ccc2ccccc2c1)Nc1ccc2snnc2c1`, the inhibition is 55.2% (active).
For the molecule `Cc1ccccc1NC(=S)NC(=O)Cc1ccc(Cl)cc1`, the inhibition was 2.02% (inactive).
As to `N#C/C(=C\c1ccccc1)c1n[nH]c(Cn2cncn2)n1`, the inhibition is -15.2% (inactive).
The same measure for `COc1ccc(-n2c(C)cc(C(=O)CSc3nnc(-c4cccs4)o3)c2C)cc1`: 40.8% (active); for `O=C(O)CN(Cc1ccco1)S(=O)(=O)c1ccccc1`: -6.05% (inactive); for `Cc1cc(Br)ccc1NC(=O)c1cnc(N2CCN(c3ccccn3)CC2)c2ccccc12`: -29.1% (inactive).
With `COc1cc(CC(=O)NCc2cccs2)cc(OC)c1OC` the figure was -12.1% (inactive).
As for `CC(C)(C)OC(=O)NCCCCCNC(=O)c1nc[nH]c1C(=O)NCc1ccccc1`, the inhibition was -30.4% (inactive).
Consider `O=C(CN1C(=O)NC(Cc2c[nH]c3ccccc23)C1=O)Nc1ccccc1C(F)(F)F` (centres undefined), for which the inhibition was -8.55% (inactive).
As to `COc1ccc(NS(=O)(=O)c2ccc(NC(=S)NC(=O)CC(C)C)cc2)cc1`, the inhibition is 44.3% (active).
The same measure for `COc1cccc(OCc2nnc3n2N=C(c2ccccc2)C(CC(=O)O)S3)c1` (centres undefined): -2.16% (inactive); for `CC[C@]1(C(=O)OC)[C@H]2C(=O)N(Cc3ccccc3)C(=O)[C@H]2[C@H]2CN=C(SCc3ccc(Cl)cc3)N21`: -19.6% (inactive).
With `CCn1nccc1C(=O)Nc1ccc(S(=O)(=O)NC23CC4CC(CC(C4)C2)C3)cc1` the figure was 61% (active); with `C=CCSc1nnc(NC(=O)c2ccc(NC(C)=O)cc2)s1`, -14.6% (inactive); with `COC(=O)CNC(=O)c1ccc(OC2CCN(C(=O)C3CC3)CC2)cc1`, 2.53% (inactive).
Take `Cc1nc2ccccc2c(=O)n1NC(=O)c1ccccc1`: the inhibition is -3.13% (inactive).
Consider `O=C(NCC1CCCO1)/C(=C/c1ccc(Cl)cc1)NC(=O)c1ccccc1` (centres undefined), for which the inhibition was -2.9% (inactive).
With `CC(C(=O)c1ccc(-c2ccccc2)cc1)[n+]1cccc(Br)c1` (centres undefined) the figure was -2.14% (inactive); with `O=C(O)CCN1C(=O)CC2(CCCCC2)C1=O`, 6.17% (inactive); with `COc1ccc(S(=O)(=O)N(C)CC(=O)N2CCCC2)cc1`, 0.64% (inactive).
`Cc1cc(C(=O)O)c(S(C)(=O)=O)s1`: the inhibition was -2.26% (inactive).
For `Oc1ccccc1CN1CCN(C(c2ccccc2)c2ccccc2)CC1`, the inhibition is -33.9% (inactive).
As to `CCOC(=O)N1CCN(C(=O)CSc2nc(=O)n3cccc(C)c3n2)CC1`, the inhibition is -15.5% (inactive).
Turning to `Cc1cccc(C(=O)OCC(=O)Nc2sc3c(c2C#N)CCC3)c1`, the inhibition is -1.94% (inactive).
Take `Oc1cc(O)c2c(c1)OC(c1ccc(O)c(O)c1)C(O)C2` (centres undefined): the inhibition is -0.43% (inactive).
For the molecule `CSc1ccccc1C(=O)Nc1cccc(C(C)=O)c1`, the inhibition was -10% (inactive).
The same measure for `S=C(NCCC1=CCCCC1)Nc1ccccc1`: 6.17% (inactive); for `Cc1ccc(C)c(Cn2nnc3c(=O)[nH]c(C(=O)Nc4ccc(F)cc4)nc32)c1`: -8.13% (inactive).
Take `O=C(O)CSc1c2c(nc3cc(C(=O)Nc4cccc(C(F)(F)F)c4)ccc13)CCCC2`: the inhibition is -7.81% (inactive).
Take `Cc1nnc(SCC(=O)N2c3ccccc3C(C)(c3ccc(Cl)cc3)CC2(C)C)s1` (centres undefined): the inhibition is -18.2% (inactive).
Turning to `COc1cc(C(=O)N2CCN(C/C=C/c3ccccc3)CC2)cc(OC)c1C`, the inhibition was -10.8% (inactive).
`COc1ccc(C(=O)NC2CC(C)(C)Cc3c2cnn3-c2ccccc2C)o1` (centres undefined): the inhibition was -22.6% (inactive).
Turning to `CN(C)c1ccc(C(CC(=O)O)C(=O)O)cc1` (centres undefined), the inhibition is 26.3% (active).
With `CN1CCN(C(=O)N2c3ccccc3CCc3ccccc32)CC1` the figure was -14.7% (inactive).
